# Where “and” joins values, the source holds several entries; their conditions need not be identical. Equal values may be shown once. Read-outs that look alike come from different tables or passages of the source.
# What was measured:
# [1] = test system: metastatic renal cell carcinoma; details: mRCC; cited from earlier work
# [2] = test system: metastatic renal cell carcinoma; details: CABOSUN trial, cited from earlier work
# [3] = format: in vivo, human; details: for AUC: human, plasma, oral
# [4] = cited from earlier work
# [5] = Cabozantinib plasma PK monitoring; format: in vivo, human
# [6] = Adverse events in the study cohort; format: in vivo, human
# Procedure, shortened: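 Clinical examination and blood tests every 4-6 weeks. Adverse events graded by CTCAE v5.0. Relevant toxicity defined as grade 3-4, or grade 2 requiring dose reduction or discontinuation. Each patient counted once for toxicity.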
# [7] = test system: metastatic renal cell carcinoma; details: CheckMate 9ER PK/PD study, Cavg up to day 1 of cycle 7; cited from earlier work
# [8] = test system: metastatic renal cell carcinoma; details: METEOR trial; cited from earlier work
# [9] = PK/PD relation for efficacy: cabozantinib PK at progressive disease; format: in vivo, human; details: human, plasma, oral
# [10] = test system: metastatic renal cell carcinoma; assay: as above; format: in vivo, human
# [11] = cited from earlier work; remark: listed apart in the source
# [12] = cited from earlier work; remark: listed apart in the source
# [13] = patients with relevant toxicity
# [14] = patients without relevant toxicity
# [15] = most frequent G3 toxicities, of the 30 patients
# [16] = of the 30 patients with relevant toxicity
# [17] = SD/PR patients (disease control)
# [18] = patients with progressive disease (PD)
smiles,measurement,setting,value
CNC(=O)c1ccccc1Sc1ccc2c(/C=C/c3ccccn3)n[nH]c2c1 [Axitinib],AUC at 4 weeks from treatment start associated with better OS and PFS,[1],> 300 ng·h/mL and 154 to 620 ng·h/mL
same,"Css,trough associated with longer OS",[1],• >5 ng/ml associated with longer OS
same,"Css,trough associated with ≥G2 asthenia",[1],> 7.1 ng/mL
Cc1ccc(Nc2nccc(N(C)c3ccc4c(C)n(C)nc4c3)n2)cc1S(N)(=O)=O [Pazopanib],"Css,trough associated with PD",[1],< 15 µg/mL
same,"Css,trough associated with PR/SD",[1],≥ 15 µg/mL
same,"Css,trough associated with longer PFS and greater tumor shrinkage",[1],≥ 20.5 µg/mL
CCN(CC)CCNC(=O)c1c(C)[nH]c(/C=C2\C(=O)Nc3ccc(F)cc32)c1C [Sunitinib],AUCss and efficacy,[1],• Lower in PD patients compared with AUCss at treatment start.
same,AUCss associated with higher grade 3-4 toxicity,[1],• >2150 ng/ml/h higher grade 3-4 toxicity
same,"Css,trough associated with longer PFS and TTF",[1],< 100 ng/mL
same,"Css,trough associated with worse outcomes",[1],> 100 ng/mL
COc1cc2nccc(Oc3ccc(NC(=O)C4(C(=O)Nc5ccc(F)cc5)CC4)cc3)c2cc1OC [cabozantinib],PFS and ORR versus first-line standard sunitinib,[2]; first-line mRCC,superior to first-line standard sunitinib
same,Dose reduction (DR) rate,[2],46%
same,Drug discontinuation (DD) rate,[2],16%
same,Grade 3-4 adverse event rate,[2],67%
same,Ctrough threshold to detect relevant toxicity,[3]; ROC curve,617.7 ng/mL
same,AUC,"[3]; Mean AUC (SD), patients with relevant toxicity",28600 ng·h/mL
same,AUC,"[3]; Mean AUC (SD), patients without relevant toxicity",19800 ng·h/mL
same,AUC,"[3]; Median AUC (IQR), patients with relevant toxicity",21000 ng·h/mL
same,AUC,"[3]; Median AUC (IQR), patients without relevant toxicity",16000 ng·h/mL
same,Cmeas,[3]; [13],732 ng/mL
same,Median Ctrough (IQR),[3]; [13],693 ng/mL
same,Mean Ctrough (SD),"[3]; patients with relevant toxicity (G3-4, or G2 requiring DR or DD)",950.2 ng/mL
same,Cmeas,[3]; [14],531 ng/mL
same,Mean Ctrough (SD),[3]; [14],574.1 ng/mL
same,Median Ctrough (IQR),[3]; [14],521 ng/mL
same,Biopharmaceutics Classification System class,[4],Class II
same,Cellular permeability in vivo,[4],high
same,Mean Ctrough at 40 mg daily (SD),[5]; 40 mg daily,565 (283) ng/ml
same,Median Ctrough at 40 mg daily (IQR),[5]; 40 mg daily,477 (366-649) ng/ml
same,Mean Ctrough at 60 mg daily (SD),[5]; 60 mg daily,667 (375) ng/ml
same,Median Ctrough at 60 mg daily (IQR),[5]; 60 mg daily,564 (402-777) ng/ml
same,AUC,"[5]; human, plasma, oral, Mean AUC (SD), whole population, from population PK model",20900 ng·h/mL
same,Median measured cabozantinib plasma concentration,"[5]; median daily dose 40 mg, median time 38 weeks",500 ng/mL
same,Median Ctrough (IQR),[5]; whole population,500.2 (365.5-742.5) ng/ml
same,Mean Cmeas (measured blood concentration),"[5]; whole population, 76 mRCC patients, steady state, at least 8 h from last dose",598.3 ng/mL
same,Mean Ctrough (SD),"[5]; whole population, Ctrough estimated from Cmeas by formula",597.7 ng/ml and 597.7 (363.9) ng/ml
same,Mean Cl/F (SD),"[5]; whole population, from population PK model",2.5 L/h
same,G3 cutaneous rash,[6]; [15],16.7%
same,G3 hand-foot syndrome (HFS),[6]; [15],26.7%
same,G3 hypertension,[6]; [15],50%
same,G3 vomiting,[6]; [15],10%
same,Number of patients who experienced a relevant toxicity,"[6]; of 76 patients, at data cut-off",30 patients
same,Patients with G2 event requiring a dose reduction (DR),[6]; [16],20%
same,Patients with G2 event requiring a drug discontinuation (DD),[6]; [16],26.7%
same,Patients with at least one G2 event requiring a DD or a DR,[6]; [16],46.7%
same,Patients with at least one G3 toxicity,[6]; [16],53.3%
same,G4 toxicity,[6]; study cohort,No patient
same,Effect of average cabozantinib concentration (Cavg) on PFS,[7],no effect
same,Dose reduction (DR) rate,[8],60%
same,Drug discontinuation (DD) rate,[8],9%
same,Grade 3-4 adverse event rate,[8],74%
same,"PFS, ORR and OS versus everolimus",[8],superiority over everolimus
same,AUC,"[9]; Mean AUC (SD), SD/PR patients (disease control)",24600 ng·h/mL
same,AUC,"[9]; Mean AUC (SD), patients with progressive disease (PD)",17700 ng·h/mL
same,AUC,"[9]; Median AUC (IQR), SD/PR patients (disease control)",20000 ng·h/mL
same,AUC,"[9]; Median AUC (IQR), patients with progressive disease (PD)",16000 ng·h/mL
same,Number of PR observed,[10]; RECIST 1.1,7 patients
same,Ctrough threshold to detect disease progression (drug efficacy threshold),[10]; ROC curve,536.8 ng/mL
same,Mean Cl/F (SD),[10]; [17],2.01 L/h
same,Mean Ctrough (SD),[10]; [17],788.5 ng/mL
same,Median Cl/F (IQR),[10]; [17],2.9 L/h
same,Proposed target Ctrough for efficacy in TDM,"[10]; mRCC, real-life TDM",> 530 ng/mL
same,Number of patients with progressive disease,"[10]; of 76 patients, RECIST 1.1, at data cut-off",35 patients and 34 patients
same,Patients with PR observed,"[10]; of patients, RECIST 1.1",9.2%
same,Mean Cl/F (SD),[10]; [18],2.86 L/h
same,Mean Ctrough (SD),[10]; [18],465.6 ng/mL
same,Median Cl/F (IQR),[10]; [18],2 L/h
same,Median Ctrough (IQR),[10]; [18],406 ng/mL
same,Effect of PPI administration on cabozantinib efficacy and clinical PK,[11],no relevant effect
same,Individual predicted average cabozantinib concentration at steady state,[12]; 20 mg daily,375 ng/mL
same,Individual predicted average cabozantinib concentration at steady state,[12]; 40 mg daily,750 ng/mL
same,Individual predicted average cabozantinib concentration at steady state,[12]; 60 mg daily,1125 ng/mL
same,"Cl/F, patients with a lower Cl/F",[12]; after oral administration,1.3 L/h
same,"Cl/F, patients with a standard Cl/F",[12]; after oral administration,2.3 L/h
